In experiment [1] the target is T1, Beta-lactamase (Bacillus clausii) (UniProt A8RR46).
T1 sequence (whole entry): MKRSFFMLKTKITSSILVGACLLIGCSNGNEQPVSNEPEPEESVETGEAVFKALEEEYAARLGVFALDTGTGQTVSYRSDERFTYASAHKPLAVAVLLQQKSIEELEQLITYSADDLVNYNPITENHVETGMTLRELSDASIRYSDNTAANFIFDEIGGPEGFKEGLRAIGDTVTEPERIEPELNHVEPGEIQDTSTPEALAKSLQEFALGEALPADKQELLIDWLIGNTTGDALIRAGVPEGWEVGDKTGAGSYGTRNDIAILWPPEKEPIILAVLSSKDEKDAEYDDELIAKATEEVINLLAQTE
In words: Activity of Bacillus clausii NR beta-lactamase BCL1 expressed in Escherichia coli BL21 (DE3) assessed as specific activity per mg of protein at 100 uM. The settings on record: Shouchella clausii. A digest of the protocol: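 Enzyme from E. coli BL21(DE3)(pET-BCL-1), induced with 0.4 mM IPTG at 37°C for 5 h in TS broth with amoxicillin and kanamycin. Cells were sonicated. Enzyme purified by S-Sepharose (50 mM phosphate, pH 6.5) then Q-Sepharose (20 mM Tris-HCl, pH 9; 0–1 M NaCl gradient). Protein by DC assay. Activity read with 100 μM cephalothin as substrate.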

The nature of experiment [2]: Ratio of Kcat for Bacillus clausii NR beta-lactamase BCL1 to Kcat for Bacillus cereus beta lactamase BcI.
The nature of experiment [3]: Ratio of Kcat for Bacillus cereus beta-lactamase BcI to Kcat for Bacillus clausii NR beta-lactamase BCL1.
Experiment [4] is described as follows: Ratio of Kcat to Km for Bacillus clausii NR beta-lactamase BCL1 to ratio of Kcat/Km for Bacillus anthracis beta-lactamase Bla1.
The target of experiment [5] is T1, Beta-lactamase (Bacillus clausii). In words: Induction of Bacillus clausii NR beta-lactamase BCL1 activity expressed in Escherichia coli BL21 (DE3) assessed as specific activity per mg of protein at 5 ug/ml. The settings on record: Shouchella clausii. A digest of the protocol:
(§1)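 Induction in B. clausii NR and ATCC 21537 cultures using cefoxitin at 1 to 5 μg/ml as inducer. β-Lactamase activity of extracts read with 100 μM penicillin G as substrate and expressed per mg protein.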

Experiment [6] has the same target. The experiment in a line: Induction of Bacillus clausii ATCC 21537 beta-lactamase BCL1 activity expressed in Escherichia coli BL21 (DE3) assessed as specific activity per mg of protein at 5 ug/ml. To be noted: Shouchella clausii. In outline: as §1

Consider ten compounds from ChEMBL document CHEMBL1137660, “Molecular and biochemical characterization of the chromosome-encoded class A beta-lactamase BCL-1 from Bacillus clausii” (Antimicrob Agents Chemother, 2007).

For `CC(=O)OCC1=C(C(=O)O)N2C(=O)[C@@H](NC(=O)Cc3cccs3)[C@H]2SC1`, the Activity in experiment [1] was found to be 35 U. Besides, in experiment [2], the fold change (FC) worked out at 100.

Take `CC1(C)S[C@@H]2[C@H](NC(=O)Cc3ccccc3)C(=O)N2[C@H]1C(=O)O`: the Ratio in experiment [3] is 200. For the same compound, the fold change (FC) in experiment [4] was determined as 10.

For the compound `CO/N=C(\C(=O)N[C@@H]1C(=O)N2C(C(=O)O)=C(COC(C)=O)CS[C@H]12)c1csc(N)n1`, the fold change (FC) in experiment [2] worked out at 100.

As to `CO[C@@]1(NC(=O)Cc2cccs2)C(=O)N2C(C(=O)O)=C(COC(N)=O)CS[C@@H]21`, the Activity in experiment [5] and in experiment [6] was 500 U in each case.

Turning to `CC1(C)S[C@@H]2[C@H](NC(=O)[C@H](C(=O)O)c3ccsc3)C(=O)N2[C@H]1C(=O)O`, the fold change (FC) in experiment [4] stood at 10.

For `CC1(C)S[C@@H]2[C@H](NC(=O)[C@H](N)c3ccc(O)cc3)C(=O)N2[C@H]1C(=O)O`, the fold change (FC) in experiment [4] stood at 10.

`CO/N=C(\C(=O)N[C@@H]1C(=O)N2C(C(=O)O)=C(COC(N)=O)CS[C@H]12)c1ccco1`: the fold change (FC) in experiment [2] was 100.

For `CCN1CCN(C(=O)N[C@@H](C(=O)N[C@@H]2C(=O)N3[C@@H]2SC(C)(C)[C@@H]3C(=O)O)c2ccccc2)C(=O)C1=O`, in experiment [4], the fold change (FC) stood at 10.

With `CO/N=C(\C(=O)N[C@@H]1C(=O)N2C(C(=O)[O-])=C(C[n+]3cccc4c3CCC4)CS[C@H]12)c1csc(N)n1`, the fold change (FC) in experiment [2] was 500.

For `O=C(Cc1cccs1)N[C@@H]1C(=O)N2C(C(=O)[O-])=C(C[n+]3ccccc3)CS[C@H]12`, the fold change (FC) in experiment [4] is 2.
